As usually defined, the viability is a read-out of living cells in per cent, often relative to untreated cells. One may read the inhibition as the change of the read-out against control, counted positive when it falls.

A short description of experiment [1]: reducers of endogenous Her2 protein level, primary screen, SKBR3 breast tumor cells, AlphaScreen, ATP viability (AID 461;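 active = Her2 level under about 52% in both replicate screens, with viability over 70% of control, limit read from the data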;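 as to Her2 level: lower value means less Her2 protein in the cells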;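 as to viability: percent of carrier control wells set as 100% viability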). The settings on record: 18-24 h, measured here: SKBR3 viability, ATP luminescence, at 10 µM.
Experiment [2] has as its target Receptor tyrosine-protein kinase erbB-2 (Homo sapiens) (UniProt P04626). Described as above. The settings on record: 18-24 h, at 10 µM, stronger effect = lower value.
The nature of experiment [3]: SK-BR-3 cell growth inhibitors, pilot screen, 24 h, human (AID 572;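 active = viability at or below 10% of carrier control in both of two separate runs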;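 also: compound exposure lasted between 18 and 24 h rather than exactly 24 h; 100% = carrier-treated control wells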). The settings on record: SK-BR-3 viability, CellTiter-Glo luminescence, at 10 µM, stronger effect = lower value.
The nature of experiment [4]: HUVEC growth inhibition – cell-based, human, primary screen (AID 575;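 active = viability at or below 30% in both replicate assays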;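 also: 100% = median of untreated cell wells with 0.1% DMSO on each plate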). The settings on record: HUVEC proliferation, CellTiter-Glo luminescence, 72 h; at 10 µM; stronger effect = lower value. Summed up:
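Material: primary human umbilical vein endothelial cells / Schedule: 72 h exposure, 37 °C, 5% CO2, 30 min RT equilibration / Signal: ATP-based CellTiter-Glo luminescent read / Read-out basis: percent of median DMSO-control luminescence / Control set: 32 DMSO-only cell-control wells (high), 32 MePR drug-control wells (low) per plate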
(ATP-based viability assays read luminescence as a measure of living cells.)

Experiment [5] can be described thus: growth inhibitors of H69AR lung tumor, primary screen, human, duplicate replicates (AID 580;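 active = viability at or under a set limit in both replicates, limit being median viability minus 3 SD, cut at about 48% in these data, passing the limit was not always enough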;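 also: 100% = mean luminescence of untreated wells and 0% = no signal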). Conditions: H69AR lung tumor cells viability, ATP luminescence, 72 h; at 10 µM; stronger effect = lower value.
The nature of experiment [6]: reversal of MRP1-mediated doxorubicin resistance, pilot screen, H69AR cells, doxorubicin co-treatment (AID 601;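 active = viability loss from added drug above about 55%, and viability with drug at most 40%, in both replicates, limit read from the data, passing the limit was not always enough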). The settings on record: CellTiter-Glo, 72 h, at 10 µM; for differential viability (reversal): stronger effect = higher value.
Experiment [7] in a line: 384-well plate pilot, post-Golgi transport modulator project, inhibition of yeast transport mutant growth (AID 636; in the data active = inhibition above about 31%). Conditions: absorbance 615 nm, about 18 h, stronger effect = higher value.
Experiment [8] is described as follows: growth suppression of yeast trafficking mutant, preliminary HTS, modulators of trafficking downstream of Golgi apparatus project, 1536-format plate, OD 615 nm (AID 637). The settings on record: yeast transport mutant growth, absorbance 615 nm, 18 h; stronger effect = higher value.
Setting [9] is: H69AR cells + 2 uM doxorubicin, measured here: viability with 2 uM doxorubicin, stronger effect = lower value.
The mark [10] stands for this setting: H69AR cells, compound alone cytotoxicity.

The structures appear in SMILES notation. Calls of active or inactive are those of the source. Rule as the data show it, unless noted: active = inhibition above about 30%; inactive = the rest.

Sequence of Receptor tyrosine-protein kinase erbB-2 (Homo sapiens) (P04626 whole entry, looked up): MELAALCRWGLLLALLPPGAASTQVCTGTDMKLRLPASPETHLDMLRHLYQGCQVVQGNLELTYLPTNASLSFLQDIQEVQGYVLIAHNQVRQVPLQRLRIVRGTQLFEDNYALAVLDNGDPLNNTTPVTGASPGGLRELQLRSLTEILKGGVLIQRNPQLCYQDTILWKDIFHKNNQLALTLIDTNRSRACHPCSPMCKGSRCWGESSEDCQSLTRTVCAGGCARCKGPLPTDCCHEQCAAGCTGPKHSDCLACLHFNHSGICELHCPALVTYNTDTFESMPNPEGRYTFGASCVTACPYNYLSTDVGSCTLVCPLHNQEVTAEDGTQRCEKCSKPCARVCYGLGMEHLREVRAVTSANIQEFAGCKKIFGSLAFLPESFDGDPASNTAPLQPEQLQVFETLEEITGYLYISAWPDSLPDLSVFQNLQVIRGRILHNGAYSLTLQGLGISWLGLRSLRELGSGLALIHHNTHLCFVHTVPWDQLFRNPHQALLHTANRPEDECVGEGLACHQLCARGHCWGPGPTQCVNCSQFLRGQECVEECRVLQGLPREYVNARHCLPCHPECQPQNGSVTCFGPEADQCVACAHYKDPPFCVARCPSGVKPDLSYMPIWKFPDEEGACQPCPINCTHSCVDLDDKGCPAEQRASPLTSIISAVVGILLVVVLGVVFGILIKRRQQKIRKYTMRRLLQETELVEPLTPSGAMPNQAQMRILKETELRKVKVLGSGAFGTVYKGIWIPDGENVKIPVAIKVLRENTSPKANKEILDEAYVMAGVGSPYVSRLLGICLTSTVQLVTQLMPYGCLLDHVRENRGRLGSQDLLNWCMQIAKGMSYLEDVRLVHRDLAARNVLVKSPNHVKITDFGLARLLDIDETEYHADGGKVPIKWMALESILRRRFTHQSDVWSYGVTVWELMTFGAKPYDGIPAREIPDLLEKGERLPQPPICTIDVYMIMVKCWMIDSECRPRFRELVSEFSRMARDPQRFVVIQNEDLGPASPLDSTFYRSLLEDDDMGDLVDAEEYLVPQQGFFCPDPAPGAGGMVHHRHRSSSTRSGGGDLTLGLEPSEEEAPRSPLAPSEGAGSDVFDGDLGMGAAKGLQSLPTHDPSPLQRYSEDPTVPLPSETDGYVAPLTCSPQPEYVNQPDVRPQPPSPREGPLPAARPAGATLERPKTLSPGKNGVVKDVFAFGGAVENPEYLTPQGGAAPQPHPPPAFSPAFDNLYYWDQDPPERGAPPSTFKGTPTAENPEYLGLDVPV

Turning to `COc1ccc2nc(NC(=O)C(NS(=O)(=O)c3cccs3)C(C)C)sc2c1` (stereo not given), the viability is 90.5% in experiment [1]; 90.5% (inactive) in experiment [3]; 70.7% (inactive) in experiment [4]; 92.7% (inactive) in experiment [5]; 86.9% in experiment [6] (setting [9]); 92.7% in experiment [6] (setting [10]). In addition, the Her2 level in experiment [2] is 77% (inactive). Further, the differential viability (reversal) in experiment [6] (H69AR cells + 2 uM doxorubicin) is 5.86% (inactive). In addition, the results for the inhibition in experiment [7] and in experiment [8] were -2.5% (inactive) and -5.64% (inactive), respectively.
On to `COc1ccc(CN(C(=O)c2cccs2)c2nccs2)cc1OC`, for which the viability was 74% in experiment [1]; 74% (inactive) in experiment [3]; 90.4% (inactive) in experiment [4]; 94.6% (inactive) in experiment [5]; 99.6% in experiment [6] (setting [9]); 94.6% in experiment [6] (setting [10]). Besides, the Her2 level in experiment [2] was 68.5% (inactive). Also, the differential viability (reversal) in experiment [6] (H69AR cells + 2 uM doxorubicin) is -4.98% (inactive). The inhibition in experiment [7] is -4.46% (inactive); in experiment [8], -0.98% (inactive).
Take `CCC(c1nnc(SCC(=O)NCC2CCCO2)n1Cc1ccccc1)N(C)C` (stereo not given): the viability in experiment [1] was 98.5%; in experiment [3], 98.5% (inactive); in experiment [4], 96.8% (inactive); in experiment [5], 89.2% (inactive); in experiment [6] (setting [9]), 83.3%; in experiment [6] (setting [10]), 89.2%. Also, the Her2 level in experiment [2] was 98% (inactive). Moreover, the differential viability (reversal) in experiment [6] (H69AR cells + 2 uM doxorubicin) was 5.86% (inactive). Further, the inhibition in experiment [7] is -7.47% (inactive); in experiment [8], -1.61% (inactive).
Take `CC1=NC(Nc2nc(C)c3ccccc3n2)=NC(C)(C)C1`: the viability in experiment [1] was 78.5%; in experiment [3] it was 78.5% (inactive); in experiment [4], 74.3% (inactive); in experiment [5], 62.4% (inactive); in experiment [6] (setting [9]), 77%; in experiment [6] (setting [10]), 62.4%. Further, the Her2 level in experiment [2] was 72.5% (inactive). Further, the differential viability (reversal) in experiment [6] (H69AR cells + 2 uM doxorubicin) is -14.6% (inactive). Also, the inhibition is -0.39% (inactive) in experiment [7] and -7.38% (inactive) in experiment [8].
`CCCN(CCC)S(=O)(=O)c1ccc(C(=O)Nc2nnc(-c3cccc(OC)c3)o2)cc1`: the viability is 98.5% in experiment [1]; 98.5% (inactive) in experiment [3]; 8.23% (active) in experiment [4]; 15.3% (active) in experiment [5]; 22.3% in experiment [6] (setting [9]); 15.3% in experiment [6] (setting [10]). The Her2 level in experiment [2] was 89% (inactive). Also, in experiment [6] (H69AR cells + 2 uM doxorubicin), the differential viability (reversal) was -7.05% (inactive). The results for the inhibition in experiment [7] and in experiment [8] were -5.79% (inactive) and -1.64% (inactive), respectively.
`COc1ccc(C2(CN(C(C)=O)C(C)=O)CCCC2)cc1OC`: the viability was 89.5% in experiment [1]; 89.5% (inactive) in experiment [3]; 114% (inactive) in experiment [4]; 90.4% (inactive) in experiment [5]; 88.7% in experiment [6] (setting [9]); 90.4% in experiment [6] (setting [10]). The Her2 level in experiment [2] is 93% (inactive). Further, the differential viability (reversal) in experiment [6] (H69AR cells + 2 uM doxorubicin) is 1.69% (inactive). Further, the inhibition in experiment [7] is -4.8% (inactive); in experiment [8], -4.92% (inactive).
In the case of `O=C(c1ccccc1)c1ccc(N2CCOCC2)c(NC(=O)c2ccco2)c1`, the viability in experiment [1] is 82.5%; in experiment [3], 82.5% (inactive); in experiment [4], 81.1% (inactive); in experiment [5], 87.3% (inactive); in experiment [6] (setting [9]), 71.6%; in experiment [6] (setting [10]), 87.3%. For the same compound, the Her2 level in experiment [2] is 78.5% (inactive). Further, in experiment [6] (H69AR cells + 2 uM doxorubicin), the differential viability (reversal) was 15.7% (inactive). Besides, the inhibition was -3.16% (inactive) in experiment [7] and 2.86% (inactive) in experiment [8].
On to `CCOc1ccc(Nc2nc(Cc3nnc(SCC(N)=O)o3)cs2)cc1`, for which the viability in experiment [1] is 106%; in experiment [3] it was 106% (inactive); in experiment [4], 89.8% (inactive); in experiment [5], 93.6% (inactive); in experiment [6] (setting [9]), 80.4%; in experiment [6] (setting [10]), 93.6%. The Her2 level in experiment [2] was 88% (inactive). In experiment [6] (H69AR cells + 2 uM doxorubicin), the differential viability (reversal) is 13.2% (inactive). Besides, the inhibition in experiment [7] is -6.1% (inactive); in experiment [8], -2.7% (inactive).
As for `Cc1ccc(S(=O)(=O)N(C)Cc2cc3ccccc3[nH]c2=O)cc1`, the viability in experiment [1] is 114%; in experiment [3], 114% (inactive); in experiment [4], 111% (inactive); in experiment [5], 91.5% (inactive); in experiment [6] (setting [9]), 87.9%; in experiment [6] (setting [10]), 91.5%. Besides, the Her2 level in experiment [2] was 86.5% (inactive). Besides, in experiment [6] (H69AR cells + 2 uM doxorubicin), the differential viability (reversal) was 3.6% (inactive). In addition, the inhibition in experiment [7] is 0.26% (inactive); in experiment [8], -6.91% (inactive).
Turning to `C=CCn1c2ccccc2c2nnc(SCC(=O)NC(C(=O)OC)C(C)C)nc21` (stereo not given), the viability in experiment [1] was 112%; in experiment [3], 112% (inactive); in experiment [4], 83.5% (inactive); in experiment [5], 76.8% (inactive); in experiment [6] (setting [9]), 74.5%; in experiment [6] (setting [10]), 76.8%. Further, the Her2 level in experiment [2] was 96% (inactive). For the same compound, the differential viability (reversal) in experiment [6] (H69AR cells + 2 uM doxorubicin) is 2.25% (inactive). Besides, the results for the inhibition in experiment [7] and in experiment [8] were -3.12% (inactive) and -4.26% (inactive), respectively.
Turning to `O=C(Cn1nnc(-c2cccc(C(F)(F)F)c2)n1)NC(=O)NCc1ccco1`, the viability in experiment [1] was 89%; in experiment [3], 89% (inactive); in experiment [4], 98.3% (inactive); in experiment [5], 74.1% (inactive); in experiment [6] (setting [9]) it was 77.5%; in experiment [6] (setting [10]), 74.1%. Besides, in experiment [2], the Her2 level is 102% (inactive). Also, the differential viability (reversal) in experiment [6] (H69AR cells + 2 uM doxorubicin) is -3.41% (inactive). Also, the inhibition in experiment [7] is -1.05% (inactive); in experiment [8] it was -1.82% (inactive).
Consider `COc1ccccc1NC(=O)CSc1nnnn1-c1ccc2c(c1)OCO2`, for which the viability was 92% in experiment [1]; 92% (inactive) in experiment [3]; 98.7% (inactive) in experiment [4]; 90.9% (inactive) in experiment [5]; 75.8% in experiment [6] (setting [9]); 90.9% in experiment [6] (setting [10]). Also, the Her2 level in experiment [2] is 84% (inactive). Also, in experiment [6] (H69AR cells + 2 uM doxorubicin), the differential viability (reversal) is 15.1% (inactive). In addition, the inhibition in experiment [7] is -4.11% (inactive); in experiment [8], 0% (inactive).
As to `Cc1cccc(-n2nnc(C(=O)NCc3ccccc3)c2N)c1`, the viability in experiment [1] is 110%; in experiment [3], 110% (inactive); in experiment [4] it was 102% (inactive); in experiment [5], 90.4% (inactive); in experiment [6] (setting [9]), 87%; in experiment [6] (setting [10]), 90.4%. Besides, the Her2 level in experiment [2] is 84.5% (inactive). Moreover, the differential viability (reversal) in experiment [6] (H69AR cells + 2 uM doxorubicin) was 3.36% (inactive). In addition, the inhibition in experiment [7] was 0.92% (inactive); in experiment [8], -3.45% (inactive).
As for `CCN(CC)S(=O)(=O)c1ccc(NC2c3ccccc3C(=O)N2CCN2CCOCC2)cc1` (stereo not given), the viability in experiment [1] is 101%; in experiment [3] it was 101% (inactive); in experiment [4], 85.2% (inactive); in experiment [5] it was 87% (inactive); in experiment [6] (setting [9]) it was 76.2%; in experiment [6] (setting [10]) it was 87%. For the same compound, the Her2 level in experiment [2] is 105% (inactive). Also, the differential viability (reversal) in experiment [6] (H69AR cells + 2 uM doxorubicin) is 10.8% (inactive). Besides, the inhibition was -1.54% (inactive) in experiment [7] and -0.83% (inactive) in experiment [8].
`CCOCCCNC(=O)CCNS(=O)(=O)c1ccc(C)cc1`: the viability is 102% in experiment [1]; 102% (inactive) in experiment [3]; 89.9% (inactive) in experiment [4]; 105% (inactive) in experiment [5]; 96.7% in experiment [6] (setting [9]); 105% in experiment [6] (setting [10]). The Her2 level in experiment [2] was 108% (inactive). Moreover, the differential viability (reversal) in experiment [6] (H69AR cells + 2 uM doxorubicin) is 8.21% (inactive). Also, the inhibition is -3.03% (inactive) in experiment [7] and -5.5% (inactive) in experiment [8].
For the compound `O=C(CCSc1nccn1Cc1ccccc1)N1CCOCC1`, the viability in experiment [1] was 107%; in experiment [3] it was 107% (inactive); in experiment [4], 103% (inactive); in experiment [5] it was 97% (inactive); in experiment [6] (setting [9]), 86%; in experiment [6] (setting [10]) it was 97%. The Her2 level in experiment [2] was 111% (inactive). For the same compound, in experiment [6] (H69AR cells + 2 uM doxorubicin), the differential viability (reversal) was 11.1% (inactive). The results for the inhibition in experiment [7] and in experiment [8] were -6.13% (inactive) and -0.65% (inactive), respectively.

For the origin of these results see PubChem BioAssay.
